Experimental data reported in the RNAGym collection of RNA variant scans (doi:10.1126/science.aae0568).
Fewer inactive variants are shown than the library holds.

B1: tRNA (parent)
chain: GUUCCGUUGGCGUAAUGGUAACGCGUCUCCCUCCUAAGGAGAAGACUGCGGGUUCGAGUCCCGUACGGAACG

Variants of: B1
Assay: yeast fitness relative to wild type (ratio to wild type); higher = fitter; tRNA-Arg(CCU), competitive growth, 37 C, YPD
Procedure, shortened: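 Gene amplicons from the start population and from each of six end populations were read by 100-nucleotide paired-end sequencing. Those end populations came from pooled Saccharomyces cerevisiae strains carrying tRNA-Arg(CCU) gene variants at the native locus, competed in YPD at 37°C for 24 hours. Fitness relative to wild type was worked out from changes in genotype frequencies. Genotypes needed ≥ 100 starting reads, and estimates < 0.5 were set to 0.5.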

Variant | yeast fitness
C46U G48A C55U U59A | ≤ 0.5
C49A C55G | ≤ 0.5
C49A G56C G68C | 0.574
U47A C55G C66G | 0.639
U47C U59G | 0.936
C49A G52A C61U | ≤ 0.5
C46G U59C G68C | ≤ 0.5
G48C G67C A70U | 0.53
A45G G68C | 0.695
G48A C62U | 1.01
U47G C60A | ≤ 0.5
U47G A69C | 0.69
U47G A69U | 0.764
U47C A57G A65U C66A A69C | ≤ 0.5
C46G C49U A65U A69C | ≤ 0.5
U47A G51A C55U | 0.642
C46U G50A G56C C62A C66U | 0.582
G48A G51A A69U | 0.755
A45U A65G A70C | 0.754
G48C A70U | 1
A45U G52C | 0.642

Variant | yeast fitness
G48C U53G | 0.635
G48C U53C | 0.694
A45G G58A U64A | 0.71
A45U U47A C60G | ≤ 0.5
G48A U54G A70U | ≤ 0.5
U47C U64C | 0.926
A45G C49A | 0.609
U47G C62G G68A | 0.525
C46G G48C U64G | ≤ 0.5
C46G U59G C61G | ≤ 0.5
G48A G68U A69C | 0.524
C46U U53C | 0.854
U47C A65G G68C | 0.546
U47A G52C | 0.581
U47A G52A | 0.821
C49A A57C A65G | ≤ 0.5
G48A A57G C61U C62U | ≤ 0.5
C49A G56C G58C | ≤ 0.5
G48A C55U A57G G68C | ≤ 0.5
C49A G63A | 0.582
G48A C49U A65G | 0.743

Variant | yeast fitness
U47A A65C C66G | ≤ 0.5
U47G G52A | ≤ 0.5
C46U C61G C66U A69U | ≤ 0.5
C46A G67A | 0.88
U47A C61G | 0.69
U47A C61A | 0.769
G48A C60G | 0.583
A45U C66G | 0.617
A45G C46G | 0.87
C46U G56C A69U | 0.54
A45G G58A C60U | 0.584
C46A U53A | 0.738
A45U C61U | 0.974
A45U U54C U64A A69U | ≤ 0.5
C49A C62U | 0.717
C46G C55G A69G | ≤ 0.5
U47G A65C | 0.672
U47A G63A | 0.823
G48A G56C A65G | 0.543
G48A G63A A70U | 0.811
C46U C49G | 0.997

Variant | yeast fitness
U47G U64C | 0.622
C46U C61A G67A | 0.568
A45U U53C | 0.793
A45U C46G G63A | ≤ 0.5
G48A A65G | 0.981
U47G C60U A65C | ≤ 0.5
C46G C49G C62A | 0.61
C49A A70G | 0.675
C46G U59C | 1.05
C46G G51C A70C | ≤ 0.5
G48C C55A C61U | ≤ 0.5
C46G A65G | 0.897
C46G A65C | 0.97
C46G A65U | 0.992
G48A C61G A69C | 0.603
G48C C62U G68C | 0.557
U47A A65U | 0.68
U47A A65C | 0.82
C46U U54C G58C G67A | ≤ 0.5
U47C U54C | 0.843
C46G G48C | 1.02
